The values that follow come from publication PMC3169429 (ACS chemical biology, 2010).

Data set [1] has as its target T1, bacteriophage T4 clamp loader, gp44/62 (Enterobacteria phage T4, UniProt P04526).
T1 sequence (P04526 1-319): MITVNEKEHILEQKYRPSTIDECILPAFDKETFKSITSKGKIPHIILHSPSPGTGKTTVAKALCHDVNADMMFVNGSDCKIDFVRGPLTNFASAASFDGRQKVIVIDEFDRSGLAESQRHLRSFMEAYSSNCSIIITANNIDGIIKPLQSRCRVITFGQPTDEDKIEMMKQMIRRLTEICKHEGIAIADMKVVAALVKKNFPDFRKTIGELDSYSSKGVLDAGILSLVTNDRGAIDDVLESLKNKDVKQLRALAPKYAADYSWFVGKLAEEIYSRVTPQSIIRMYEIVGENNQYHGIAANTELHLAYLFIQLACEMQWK
T1 sequence (P04527 1-187 partner): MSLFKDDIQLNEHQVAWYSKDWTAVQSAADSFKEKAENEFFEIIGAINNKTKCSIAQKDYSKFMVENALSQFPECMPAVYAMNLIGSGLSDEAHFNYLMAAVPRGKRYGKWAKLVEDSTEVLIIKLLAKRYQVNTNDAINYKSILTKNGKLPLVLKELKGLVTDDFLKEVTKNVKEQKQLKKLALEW
As to conditions: read-out: Ki (inhibition constant) against gp44/62; cited from earlier work.

Data set [2] deals with T2, gp44/62 opening of CPM-labeled gp45 (Enterobacteria phage T4, UniProt P04526).
T2 sequence (P04526 1-319): T1 sequence (P04526 1-319)
T2 sequence (P04527 1-187 partner): T1 sequence (P04527 1-187 partner)
Briefly: FRET quenching / stopped-flow fluorescence clamp opening assay. In kind it is biochemical, bacteriophage T4. As to conditions: 1 mM nucleotide, CPM-labeled gp45 mixed with gp44/62.

Data set [3] deals with E. coli clamp loader, γ-complex (Escherichia coli, UniProt P06710). Briefly: ATPase inhibition assay, γ-complex. It is filed as biochemical.
The target of data set [4] is R175L mutant of gp44/62 (Enterobacteria phage T4, UniProt P04526, R175L). Briefly: ATPase inhibition assay, gp44/62 R175L mutant. In kind it is biochemical, bacteriophage T4.
In data set [5] the target is T1, bacteriophage T4 clamp loader, gp44/62. Briefly: ATPase inhibition assay, wild-type gp44/62. It is filed as biochemical. As to conditions: for Selectivity Factor: Ki (γ-complex) / Ki (gp44/62).
Data set [6] addresses R175K mutant of gp44/62 (Enterobacteria phage T4, UniProt P04526, R175K). Put plainly: ATPase inhibition assay, gp44/62 R175K mutant. In kind it is biochemical, bacteriophage T4.
In data set [7] the test system is T4 bacteriophage. Briefly: Plaque forming assay in JA300 E. coli. It is filed as cell-based, T4 bacteriophage in E. coli JA300.
Data set [8] deals with JA300 E. coli cells. Briefly: Toxicity screen against E. coli. In kind it is cell-based, Escherichia coli. As to conditions: in suspension or plated on LB/agar for extended periods.
Data set [9] deals with T4 bacteriophage. Briefly: Plaque forming assay in deoxythymidine kinase deficient E. coli KY895. It is filed as cell-based, T4 bacteriophage in E. coli KY895 (tdk-1). As to conditions: 100 µg/ml. Summed up:
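The plaque assay used the deoxythymidine kinase knockout E. coli strain KY895 in place of JA300. An overnight culture was diluted 1:150 in LB and pre-incubated with the nucleoside for 60 min at 37°C. Cells were infected with ~300 pfu T4 and plated over LB/agar for 24 h at 37°C. Plaques were counted manually; ANOVA and t-test were applied.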

The target of data set [10] is T3, bacteriophage T4 replicase (Enterobacteria phage T4, UniProt P04526).
T3 sequence (P04526 1-319): T1 sequence (P04526 1-319)
T3 sequence (P04527 1-187 partner): T1 sequence (P04527 1-187 partner)
Briefly: Replicase formation. It is filed as biochemical. As to conditions: 100 µM inhibitor.

Data set [11] has as its system T4 DNA polymerase. Put plainly: DNA polymerase activity in the strand displacement assay. In kind it is biochemical, bacteriophage T4. As to conditions: absence or presence of 100 µM d5-NITP.
The target in data set [12] is T4, gp44/62 (Enterobacteria phage T4, UniProt P04526).
T4 sequence (P04526 1-319): T1 sequence (P04526 1-319)
T4 sequence (P04527 1-187 partner): T1 sequence (P04527 1-187 partner)
Briefly: Hydrolysis of nucleotide substrates by gp44/62. In kind it is biochemical, bacteriophage T4. As to conditions: nucleotide substrates at 500 µM. Summed up:
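Wild-type T4 gp44/62 purified from an overproducing strain. Each ribo- or deoxy-nucleotide was supplied as substrate. Hydrolysis was read as Pi release by malachite green.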

Sequence of R175L mutant of gp44/62 (P04526 whole entry R175L, one chain of several): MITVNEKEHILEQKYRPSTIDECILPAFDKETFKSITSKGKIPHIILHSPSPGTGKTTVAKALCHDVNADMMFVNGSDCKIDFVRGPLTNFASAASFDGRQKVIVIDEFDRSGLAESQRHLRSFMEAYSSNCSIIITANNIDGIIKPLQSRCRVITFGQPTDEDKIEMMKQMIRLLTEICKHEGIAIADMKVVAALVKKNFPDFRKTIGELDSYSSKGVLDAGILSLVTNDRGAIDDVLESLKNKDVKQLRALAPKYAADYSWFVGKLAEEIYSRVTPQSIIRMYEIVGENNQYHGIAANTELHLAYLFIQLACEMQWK
Sequence of R175K mutant of gp44/62 (P04526 whole entry R175K, one chain of several): as the sequence (P04526 whole entry R175L, one chain of several) above, with L175K counted along it

In the case of `Nc1ncnc2c1ncn2C1OC(COP(=O)(O)OP(=O)(O)NP(=O)(O)O)C(O)C1O` (stereo not drawn) [AMP-PNP, 5'-adenylyl-beta, gamma-imidodiphosphate], the Ki in [1] is 1200 µM.
For the compound `Nc1ncnc2c1ncn2[C@@H]1O[C@H](COP(=O)(O)OP(=O)(O)OP(=O)(O)O)[C@@H](O)[C@H]1O` [ATP, reference compound], the “Amplitude of change in fluorescence (clamp opening)” value in data set [2] was found to be 0.2199 ± 0.0004 units.
`Nc1ncnc2c1ncn2[C@@H]1O[C@H](CO[P@](=O)(O)O[P@](=O)(O)O[P@@](=O)(O)S)[C@@H](O)[C@H]1O` [ATPγS, reference compound]: the Ki in data set [3] was found to be 13 ± 4.5 µM; in data set [4], 33.2 ± 8 µM; in data set [6] it was 14 ± 3.5 µM. The “Selectivity Factor” value in data set [5] worked out at 0.44.
On to `O=C(N[C@H](CO)[C@H](O)c1ccc([N+](=O)[O-])cc1)C(Cl)Cl` [chloramphenicol, reference compound], for which the “Decrease in phage infectivity” value in data set [7] (bacteriostatic agent control) is given as “does not cause an appreciable decrease”.
On to `O=[N+]([O-])c1cccc2c1ccn2[C@H]1C[C@H](O)[C@@H](COP(=O)(O)OP(=O)(O)OP(=O)(O)O)O1` [d4-NITP, 4-nitro-indolyl-2’-deoxyriboside triphosphate], for which the “Selectivity Factor” value in data set [5] is recorded as 0.32. In data set [5] (wild type gp44/62), the “Fold higher Ki than d5-NITP” value was ~ 6 fold.
In the case of `Nc1ccc2c(ccn2[C@H]2C[C@H](O)[C@@H](COP(=O)(O)OP(=O)(O)OP(=O)(O)O)O2)c1` [d5-AITP, 5-amino-indolyl-2’-deoxyriboside triphosphate], the “Selectivity Factor” value in [5] was less than 0.23.
On the same count and under the same terms, to `O=P(O)(O)OP(=O)(O)OP(=O)(O)OC[C@H]1O[C@@H](n2ccc3cc(C4=CCCCC4)ccc32)C[C@@H]1O` [d5-CEITP, 5-cyclohexene-indolyl-2’-deoxyriboside triphosphate] belongs 1.18; to `O=P(O)(O)OP(=O)(O)OP(=O)(O)OC[C@H]1O[C@@H](n2ccc3cc(C4CCCCC4)ccc32)C[C@@H]1O` [d5-CHITP, 5-cyclohexyl-indolyl-2’-deoxyriboside triphosphate], 0.51.
Regarding `CCc1ccc2c(ccn2[C@H]2C[C@H](O)[C@@H](COP(=O)(O)OP(=O)(O)OP(=O)(O)O)O2)c1` [d5-EtITP, 5-ethyl-indolyl-2’-deoxyriboside triphosphate], the “Fold lower Ki in R175L mutant compared to wild type enzyme” value in data set [4] is reported as ~ 10 fold. In [5], the “Selectivity Factor” value amounted to 0.11.
Regarding `C=Cc1ccc2c(ccn2[C@H]2C[C@H](O)[C@@H](CO)O2)c1` [d5-Ey, 5-ethylene-indolyl-2'-deoxyribose], in data set [7] (150 µg/mL), the “Inhibition of plaque formation” value stood at 15%.
In the case of `C=Cc1ccc2c(ccn2[C@H]2C[C@H](O)[C@@H](COP(=O)(O)OP(=O)(O)OP(=O)(O)O)O2)c1` [d5-EyITP, 5-ethylene-indolyl-2’-deoxyriboside triphosphate], in data set [4], the “Fold lower Ki in R175L mutant compared to wild type enzyme” value was ~ 10 fold. Besides, the “Selectivity Factor” value in data set [5] is reported as less than 0.15.
As for `OC[C@H]1O[C@@H](n2ccc3cc(F)ccc32)C[C@@H]1O` [d5-FI, 5-fluoro-indolyl-2’-deoxyriboside], the “Inhibition of plaque formation” value in [7] (100 µg/mL) is recorded as “do not inhibit plaque formation”.
Take `O=P(O)(O)OP(=O)(O)OP(=O)(O)OC[C@H]1O[C@@H](n2ccc3cc(F)ccc32)C[C@@H]1O` [d5-FITP, 5-fluoro-indolyl-2’-deoxyriboside triphosphate]: the “Selectivity Factor” value in [5] was less than 0.17.
Turning to `O=[N+]([O-])c1ccc2c(ccn2[C@H]2C[C@H](O)[C@@H](CO)O2)c1` [d5-NI, 5-nitro-indolyl-2’-deoxyriboside], the “Bactericidal or bacteriostatic effect on E. coli” value in data set [8] is recorded as “does not produce a significant bactericidal or bacteriostatic effect”. Further, the “Effect on plaque formation in tdk-1 strain KY895 compared to wild-type JA300” value in data set [9] is “significantly reduced”. Also, the “Inhibition of gp44/62” value in data set [5] (at concentrations greater than 200 µM) was “does not inhibit”. For the same compound, the “Fold less protection at 25 µg/mL than at 50 µg/mL” value in data set [7] (25 µg/mL versus 50 µg/mL) is reported as ~ 2.5 fold. Also, the “Fewer plaques compared to untreated E. coli” value in [7] (E. coli preincubated with 100 µg/mL) is given as ~ 40%.
As for `O=[N+]([O-])c1ccc2c(ccn2[C@H]2C[C@H](O)[C@@H](COP(=O)(O)OP(=O)(O)OP(=O)(O)O)O2)c1` [d5-NITP, 5-nitro-indolyl-2’-deoxyriboside triphosphate], the “Formation of the replicase complex” value in data set [10] is reported as “inhibits formation of the replicase complex”. Further, in [11], the “Effect on polymerase activity (products generated by polymerase alone)” value is recorded as “identical amounts of products are generated”. The “Amplitude of change in fluorescence (clamp opening)” value in data set [2] stood at 0.044 ± 0.002 units.
As to `O=P(O)(O)OP(=O)(O)OP(=O)(O)OC[C@H]1O[C@@H](n2ccc3cc(-c4ccccc4)ccc32)C[C@@H]1O` [d5-PhITP, 5-phenyl-indolyl-2’-deoxyriboside triphosphate], in [5], the “Selectivity Factor” value is on record as 0.18.
On the same count and under the same terms, to `O=[N+]([O-])c1ccc2ccn([C@H]3C[C@H](O)[C@@H](COP(=O)(O)OP(=O)(O)OP(=O)(O)O)O3)c2c1` [d6-NITP, 6-nitro-indolyl-2’-deoxyriboside triphosphate] belongs 1.59.
Turning to `Nc1ncnc2c1ncn2[C@H]1C[C@H](O)[C@@H](COP(=O)(O)OP(=O)(O)OP(=O)(O)O)O1` [dATP, reference compound], in data set [12], the “Hydrolysis by gp44/62” value is given as “hydrolyzes dATP just as efficiently as ATP”.
Take `O=P(O)(O)OP(=O)(O)OP(=O)(O)OCC1OC(n2ccc3ccccc32)CC1O` (stereo not drawn) [dITP, indolyl-2’-deoxyriboside triphosphate]: the “Selectivity Factor” value in data set [5] was less than 0.30.
For `O=[N+]([O-])c1ccc2c(ccn2[C@@H]2O[C@H](COP(=O)(O)OP(=O)(O)OP(=O)(O)O)[C@@H](O)[C@H]2O)c1` [r5-NITP, 5-nitro-indolyl-2’-ribose triphosphate], in data set [12], the “Hydrolysis by gp44/62” value is given as “incapable of hydrolyzing r5-NITP”. Further, in data set [5] (dose-dependent inhibition of gp44/62 ATPase activity), the Hill coefficient is recorded as ~ 1.
